Source: PubChem (Broad Institute)
Rtt109 HAT inh – blocks Candida albicans Rtt109/Vps75 acetyltransferase activity | Q5AAJ8 | purified Rtt109/Vps75, ThioGlo CoA-SH fluorescence, 4 h | inhibition, % at 34.9 µM | 330,000 tested, 0.16% active | AID 540336;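 active = inhibition of at least 50% in every replicate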
Target sequence (Q5AAJ8 whole entry, looked up): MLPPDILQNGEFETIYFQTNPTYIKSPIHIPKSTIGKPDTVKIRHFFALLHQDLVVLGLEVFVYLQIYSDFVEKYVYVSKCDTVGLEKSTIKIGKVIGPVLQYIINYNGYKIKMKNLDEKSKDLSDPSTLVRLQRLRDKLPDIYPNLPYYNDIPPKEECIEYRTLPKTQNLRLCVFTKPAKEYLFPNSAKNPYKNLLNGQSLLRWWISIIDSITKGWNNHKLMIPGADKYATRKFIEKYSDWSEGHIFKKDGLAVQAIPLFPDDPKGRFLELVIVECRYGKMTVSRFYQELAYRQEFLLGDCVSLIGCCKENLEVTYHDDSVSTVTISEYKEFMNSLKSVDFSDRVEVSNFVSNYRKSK
miR122 inh – blocks miR-122 activity in Huh7 sensor cells; 340,000 tested, 0.3% active; AID 602342; activation (reporter increase), % at 12.5 µM; Huh7 miR-122 Renilla luciferase sensor, 48 h; neutral wells = 0, positive control = 100;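 active = mean replicate activation score at least 90 and every replicate individually at or above 90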;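 note: higher luciferase means less miR-122 activity so hits act as miR-122 inhibitors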
dFosB act – activators of mouse delta FosB homodimer | purified delta FosB, TAMRA-CDK5 oligo fluorescence polarization; percent of positive-control signal above neutral wells | 340,000 tested, 0.99% active | AID 493131 | activation, % at 25 µM;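 active = mean activation above about 17%, with every replicate also reaching it, limit read from the data, passing the limit was not always enough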
HIV Env fusion – inhibitors of HIV Env-mediated cell fusion; HeLa-JRFL Env/CEM21 cell fusion, luciferase; inhibition, % at 12.3 µM; 360,000 tested, 1.1% active; AID 651610;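 active = mean replicate inhibition score of at least 50 and every replicate individually at or above 50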;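 note: 0% = plate neutral controls and 100% = maraviroc near 300 nM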
INS-1E GSIS act – primary screen for activators of insulin secretion dependent on glucose, INS-1E cells, GLuc reporter luminescence; INS-1E GLuc reporter insulin secretion, 2-3 h; activation, % at 16.6 µM; AID 743287; 370,000 tested, 0.61% active;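 active = lowest replicate activation of at least 40%, so every replicate reaches that level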;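 note: 0% = median of neutral control wells and 100% = median of IBMX positive control wells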
Cneo AK release – Cryptococcus neoformans lysis via adenylate kinase release; C. neoformans lysis, adenylate kinase release luminescence, 4 h; normalised: neutral wells 0, clomiphene wells 100; 360,000 tested, 0.2% active; lysis activity, % at 15 µM;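 active = mean lysis activity across replicates of at least 80%, whatever share of replicates individually reach that level; inactive = mean lysis activity below 80%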
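Assay system: Cryptococcus neoformans yeast cells / Dosing: single-point compound dose / Timing: 4 h at 37 °C static, read 1 h later / Measured by: luminescence of released adenylate kinase using an AK detection reagent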
* hit, by the source's call; [ ] = dose if it differs, or a comment. Sampled rows, rich in hits. Any-hit rate of the full collection: about 2.4%.

Screening O=C(N/N=C/c1sc(N2CCOCC2)nc1-c1ccccc1)c1cccc(S(=O)(=O)N2CCCC2)c1 returned Rtt109 HAT inh -1, dFosB act -12 and HIV Env fusion 56*.
`O=C(C[C@H]1C=C[C@H](NC(=O)Nc2ccc(F)cc2)[C@@H](CO)O1)NCc1cccc(F)c1` gave HIV Env fusion -2[16.7 µM], INS-1E GSIS act -8 and Cneo AK release -2.
For O=C(C1CCCC1)N1CCCCN2[C@H](C1)[C@H](c1ccc(C#CC3CC3)cc1)[C@@H]2CO the results were miR122 inh -22[16.7 µM] and Cneo AK release 2.
`O=C(CNC(=O)c1ccccc1)N=Nc1c(O)[nH]c2ccc(Br)cc12` gave Rtt109 HAT inh 0, miR122 inh -3, dFosB act 46*, HIV Env fusion -6, INS-1E GSIS act 9 and Cneo AK release 1.
`CCN(CCNC(=O)C1CCN(Cc2nc(-c3cccc(Cl)c3)oc2C)CC1)c1ccccc1` gave Rtt109 HAT inh 10, miR122 inh -2, dFosB act -7, HIV Env fusion 55* and Cneo AK release 11.
Screening CC1CCCCC1NC(=O)CCn1c(=S)[nH]c2ccccc2c1=O (stereo not given) returned HIV Env fusion 10 and INS-1E GSIS act -12.
`COc1cc(CN2CC3(CN(C(=O)NC(C)C)C3)c3c(n(C)c4cc(OC)ccc34)[C@@H]2CO)cc(OC)c1` gave INS-1E GSIS act 26.
`N#Cc1ccc(/C=C\c2nccc3c2[nH]c2ccccc23)cc1` gave Rtt109 HAT inh -3, dFosB act inconclusive, HIV Env fusion -1 and INS-1E GSIS act -3.
Screening Nc1nc(Nc2ccc(Cl)cc2)nc2ccccc12 returned Rtt109 HAT inh 5, miR122 inh 1, dFosB act 9, HIV Env fusion inactive and Cneo AK release -8.
For CCCCn1nc2cc(C(=O)NCc3cc(C(F)(F)F)cc(C(F)(F)F)c3)ccc2c1OC the results were Rtt109 HAT inh -9, miR122 inh -6, dFosB act 1, HIV Env fusion 63*, INS-1E GSIS act -9 and Cneo AK release 0.
Cc1ccc(S(=O)(=O)N2CC[C@@H]3[C@H]2c2cc(-c4ccccc4F)ccc2N[C@@H]3CO)cc1 was read as miR122 inh 18[16.7 µM], INS-1E GSIS act -1 and Cneo AK release 104*.
`CN1CCN(C2Cc3ccc(F)cc3Sc3cc(F)c(Cl)cc32)CC1` (stereo not given) gave Rtt109 HAT inh -5, miR122 inh -6, dFosB act 10, HIV Env fusion 24, INS-1E GSIS act -34 and Cneo AK release -2.
For COc1cc(OC)cc(C(=O)N=c2sc3ccccc3n2C)c1 the results were Rtt109 HAT inh 0, dFosB act -18, HIV Env fusion -38 and INS-1E GSIS act 6.
For Cn1c(SCC(=O)NCc2ccc3c(c2)OCO3)nc2scc(-c3cccs3)c2c1=O the results were miR122 inh 9, dFosB act inconclusive, HIV Env fusion 7, INS-1E GSIS act -17 and Cneo AK release 11.
`CC(=O)C[C@H]1c2cc(C(F)(F)F)ccc2S(=O)(=O)N1C1CCCCC1` gave Rtt109 HAT inh -20, miR122 inh 118*, dFosB act -12, HIV Env fusion -11, INS-1E GSIS act -24 and Cneo AK release 0.
For COc1ccccc1S(=O)(=O)N1CC[C@H]2[C@H](CO)Nc3ccc(-c4cccc(C#N)c4)cc3[C@H]21 the results were miR122 inh 4[16.7 µM], INS-1E GSIS act 18 and Cneo AK release -4.
`O=C(C[C@@H]1CC[C@H]2[C@@H](COC[C@H](O)CN2Cc2cccc(C(F)(F)F)c2)O1)NCc1ccccc1` gave miR122 inh 30[16.7 µM], INS-1E GSIS act -10 and Cneo AK release 100*.
For CN1C(=O)c2cc(NS(=O)(=O)c3ccccc3Cl)ccc2OC[C@H]2O[C@@H](CC(=O)Nc3cc(F)ccc3F)CC[C@@H]21 the results were INS-1E GSIS act 6.
For C[C@@H]1CN([C@H](C)CO)C(=O)c2c(c3ccccc3n2C)-c2ccccc2CO[C@H]1CN(C)S(=O)(=O)c1cccs1 the results were HIV Env fusion 14[16.7 µM], INS-1E GSIS act -12 and Cneo AK release 90*.
`C[C@H](NC(=O)C[C@@H]1C=C[C@@H](NC(=O)CN2CCOCC2)[C@H](CO)O1)c1ccccc1` gave HIV Env fusion 7[16.7 µM], INS-1E GSIS act 16 and Cneo AK release 14.
`CC(=O)Nc1ccc(Nc2nc(-c3c(C)nc4ccccn34)cs2)cc1` gave miR122 inh 11, HIV Env fusion -198, INS-1E GSIS act 49* and Cneo AK release -1.
CCC(=O)N1[C@H](CO)[C@H](c2ccccc2)[C@@H]1CN(CC)C(=O)c1cccc(F)c1 was read as miR122 inh 250*[16.7 µM], INS-1E GSIS act 1 and Cneo AK release 99*.
CCN(CC)CCCNc1nc2ccccc2c2nc(-c3ccncc3)nn12 was read as Rtt109 HAT inh 1, miR122 inh -14, dFosB act 67*, HIV Env fusion -24, INS-1E GSIS act -3 and Cneo AK release -1.
For CS(=O)(=O)c1ccc(Cl)c(NC(=O)COC(=O)c2c(Cl)cccc2Cl)c1 the results were Rtt109 HAT inh -4, miR122 inh 2, dFosB act -13, HIV Env fusion 24, INS-1E GSIS act 7 and Cneo AK release -3.
`COc1ccc(-c2c[n+](CC(=O)OC3CC(C)CCC3C(C)C)c3n2CCC3)cc1` (stereo not given) gave Rtt109 HAT inh 25, miR122 inh -15, dFosB act -3, HIV Env fusion 60*, INS-1E GSIS act -41 and Cneo AK release -4.
For CC(C)C[C@H]1COCc2cn(nn2)CC[C@@H](Cc2cccc(Cl)c2)C(=O)N1 the results were INS-1E GSIS act 3.
For COCC(=O)N1CC2(CCN(Cc3ccccc3)CC2)c2c(n(C)c3cc(OC)ccc23)[C@H]1CO the results were INS-1E GSIS act -12.
`COc1cc2nc(Nc3ccc(F)cc3)nc(N)c2cc1OC` gave Rtt109 HAT inh 7, dFosB act 21*, HIV Env fusion -16, INS-1E GSIS act -13 and Cneo AK release 4.
Screening COc1cc2cc(C[C@H](C)O)oc(=O)c2cc1OC returned Rtt109 HAT inh 0, miR122 inh -5, dFosB act -4, HIV Env fusion -11, INS-1E GSIS act 19 and Cneo AK release 7.
For CCOC(=O)c1cnc(-n2nc(C)cc2C)nc1NC1CCCCC1 the results were Rtt109 HAT inh 24, miR122 inh -15, dFosB act -21, HIV Env fusion 105* and Cneo AK release 16.
